Yeast fitness data for 167 variants are collected here from the RNAGym collection of RNA variant scans (doi:10.1126/science.aae0568).

This sample holds only a part of the variants without activity.

The chains are these.
B1: tRNA (parent)
chain: GUUCCGUUGGCGUAAUGGUAACGCGUCUCCCUCCUAAGGAGAAGACUGCGGGUUCGAGUCCCGUACGGAACG

The variants in this data set derive from B1. Kind of data set: yeast fitness relative to wild type (ratio to wild type); higher = fitter; tRNA-Arg(CCU), competitive growth, 37 C, YPD. In a few lines:
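Variants of the tRNA-Arg(CCU) gene, chemically synthesised with a 3% per-site mutation rate at 69 sites, were placed at the native genomic locus in Saccharomyces cerevisiae. The pooled strains were competed in YPD at 37°C for 24 hours in six parallel replicates. Gene amplicons from the start population and from each end population were read by 100-nucleotide paired-end sequencing. Darwinian fitness relative to wild type came from changes in genotype frequencies; genotypes needed ≥ 100 starting reads, and estimates < 0.5 were set to 0.5.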
G25C G41A: the yeast fitness came out at 0.789.
The same measure for G25C A69C: 1.07; for G25C C46U: 1.06.
Regarding G25C C46G, the yeast fitness is 0.938.
Turning to G25C C31U U32A C46U, the yeast fitness is no more than 0.5.
With G25A U26C A36G, the yeast fitness was 1.07.
Regarding G25C A40U G48C, the yeast fitness was no more than 0.5.
As for G25C A40U A42C C61A C66U, the yeast fitness is no more than 0.5.
For the variant G25A C31A C62U, the yeast fitness was found to be 0.586.
For G25A G50A C55A C66A, the yeast fitness was no more than 0.5.
The result for G25A G44A reads 0.841.
G25A U28A A65U: the yeast fitness is 0.697.
Regarding G25C C34A C46U, the yeast fitness worked out at 0.555.
For the variant G25C G38A A65G, the yeast fitness came to 1.04.
With U26A, the yeast fitness was 0.996.
As to G25A C31U A42G C62U A69C, the yeast fitness was no more than 0.5.
Consider G25C U32C G41A, for which the yeast fitness is no more than 0.5.
Turning to G25C U32A A40C, the yeast fitness is no more than 0.5.
As to G25A U32A C49U U53A, the yeast fitness was no more than 0.5.
The same measure for G25U C29A G56C: no more than 0.5.
Turning to U26A A40C G41A G58A, the yeast fitness stood at 0.655.
Consider G25A C33G A42G G50A, for which the yeast fitness was 0.596.
G25A G52A A57G G67A: the yeast fitness was no more than 0.5.
Regarding G25A C27G C46G C61A, the yeast fitness is no more than 0.5.
Turning to G25C G41C C46U U59C A65U, the yeast fitness was no more than 0.5.
As for G25C A43U G50A G68A, the yeast fitness was no more than 0.5.
In the case of G25C C29G C33U G39U, the yeast fitness was no more than 0.5.
As for G25A G48C C49G, the yeast fitness is no more than 0.5.
Consider G25C A43U C61G G67C, for which the yeast fitness was no more than 0.5.
For the variant G25C G41C G68C, the yeast fitness was found to be 0.565.
The result for G25C U47G G52A reads 0.549; that for G25C C29G C46G, no more than 0.5; that for G25C U28A C33A, 0.539.
On to G25A C29U A69C, for which the yeast fitness was 0.807.
The same measure for G25C C55G: no more than 0.5; for G25C C55A: 0.68.
Consider G25A C34U A36U C60U, for which the yeast fitness was no more than 0.5.
On to G25A C30U A43G G52A, for which the yeast fitness was determined as 0.701.
Regarding G25C U64A, the yeast fitness was 0.709.
Consider G25C G58C G68A, for which the yeast fitness stood at 0.639.
Take G25C C27U: the yeast fitness amounted to 0.773.
Take G25C C30G C60U: the yeast fitness is no more than 0.5.
Regarding G25A C31A G51C C55G A57U C66U, the yeast fitness is no more than 0.5.
As to G25A C31U A37C G68U, the yeast fitness is no more than 0.5.
Regarding G25C U28C C55A, the yeast fitness was found to be 0.539.
On to G25C C29A G52A G67A, for which the yeast fitness was no more than 0.5.
Regarding G25C C49U, the yeast fitness was determined as 1.01.
Regarding G25C U32G A65G, the yeast fitness is no more than 0.5.
The result for U26A A37C C61A reads no more than 0.5; that for G25A G52A C66U, 0.637.
Take G25C C30G C33U A45G U47G G50C G63A: the yeast fitness is no more than 0.5.
On to G25A U32C G41A G56A, for which the yeast fitness stood at 0.553.
Turning to G25C C34U C66U, the yeast fitness was no more than 0.5.
As for G25C C31G G51C, the yeast fitness is no more than 0.5.
In the case of G25C C49U G67U G68C A69U, the yeast fitness is no more than 0.5.
As for G25C C29G C46G G51C, the yeast fitness was no more than 0.5.
For the variant G25A C31G A70G, the yeast fitness was 0.642.
For G25A G41A C46A A69C, the yeast fitness was 0.935.
G25C C31U G56A: the yeast fitness amounted to 0.616.
G25A C30A C34A A69C: the yeast fitness was no more than 0.5.
Regarding U26A A36C C61U, the yeast fitness was no more than 0.5.
G25A U26A C31U G38A A42G A43U G48C G68C: the yeast fitness was no more than 0.5.
On to G25A G41C U54G C61U, for which the yeast fitness was no more than 0.5.
Turning to G25C A45U C60A, the yeast fitness was no more than 0.5.
Take G25A C27G C60A A70U: the yeast fitness is no more than 0.5.
Take G25C A45G: the yeast fitness was determined as 0.869.
The same measure for G25C A45C: 1.06; for G25C C31A A37C U47C C61U: 0.702; for G25C A40C: 0.848.
The result for G25C A40G reads 0.645; that for G25A C34G, 0.726; that for G25C G39C U54G A65U, 0.514.
G25C A40G A57C A69U A70C: the yeast fitness was no more than 0.5.
With G25A U35A G52A U59C C66A G67A, the yeast fitness is no more than 0.5.
Take G25A C29U A45U: the yeast fitness was 0.69.
Consider G25C G56C C61G, for which the yeast fitness is no more than 0.5.
G25C A36C: the yeast fitness turned out to be 0.718.
The result for G25C A36U reads 0.724; that for G25C A36G, 0.864; that for G25A U28G, 0.762.
Turning to G25C C46A G50C, the yeast fitness came out at 0.618.
G25C C31U U32A C55A A69U: the yeast fitness was no more than 0.5.
Regarding G25C G39C, the yeast fitness came to 0.685.
The same measure for G25A G51C C66U: no more than 0.5.
Regarding G25C A36G G48A C60A, the yeast fitness was no more than 0.5.
Turning to G25C G41C C46U C61G, the yeast fitness was no more than 0.5.
In the case of G25A C34A U47C, the yeast fitness was no more than 0.5.
For the variant G25A U59C, the yeast fitness was 0.775.
The result for G25A G48C G52C C55U reads no more than 0.5; that for G25C A70C, 1.05; that for G25C A70U, 0.867.
The result for G25C A70G reads 0.873.
The same measure for G25C G51C: 0.654; for G25C C61G G67C: 0.527; for G25A C29U C49U C61A: no more than 0.5.
Regarding G25A C33U A45U C60G, the yeast fitness was no more than 0.5.
The same measure for G25A C27U A36U: 0.53; for G25A G41A A70C: 0.714; for G25C C34A C66U: 0.54.
As for G25A C27G G67C, the yeast fitness was no more than 0.5.
As to G25C C29U A42U, the yeast fitness stood at 0.664.
Turning to G25C C33G G50C U54C, the yeast fitness was no more than 0.5.
G25A C27A: the yeast fitness is 1.11.
For the variant G25A C27G, the yeast fitness was 0.78.
Take G25A U64A: the yeast fitness is 0.901.
In the case of G25A U64C, the yeast fitness is 0.902.
G25C G39A G63C A70U: the yeast fitness is no more than 0.5.
G25C G39C G44C C60U G68C: the yeast fitness is no more than 0.5.
The same measure for G25A C30U C62U: 0.583.
On to G25A C55U U59C A65C, for which the yeast fitness is no more than 0.5.
Take U26A A40C: the yeast fitness amounted to 0.755.
The same measure for G25C G41C C46U A65U: 0.551; for G25A U26A C55G G68C A69G: no more than 0.5; for G25C C46G U53G C66A: 0.81.
In the case of U26A A37C A57U, the yeast fitness is no more than 0.5.
Take G25A C31U G38C: the yeast fitness came out at 0.881.
For G25A G68C, the yeast fitness turned out to be 0.938.
For G25C C33A A43U A57U A69U, the yeast fitness is no more than 0.5.
With G25A C46A G52C, the yeast fitness came to 0.615.
Consider G25C C27G G58A, for which the yeast fitness is no more than 0.5.
As for G25A C30A G38A A43G C46U A57U, the yeast fitness amounted to 0.614.
On to G25U C34G C55G U59C C60U G67U, for which the yeast fitness is no more than 0.5.
As to G25C G67C, the yeast fitness amounted to 0.797.
Regarding G25A C29U A57U C62A A69G, the yeast fitness is no more than 0.5.
As for G25C C34A, the yeast fitness is 0.625.
G25U G44C: the yeast fitness is 0.647.
In the case of G25C U26G C46G A69U, the yeast fitness worked out at 0.521.
G25C C31U G68U: the yeast fitness amounted to 0.587.
As to U26A A37G G48A C49G, the yeast fitness was no more than 0.5.
The same measure for G25A G52A A70U: 0.666; for G25A C29G A45C C46G: no more than 0.5.
G25A U28A A36U A37U A42U: the yeast fitness is no more than 0.5.
For G25A C30U U54A, the yeast fitness is 0.533.
The result for G25A G41C reads 0.974; that for G25A G63C, 0.737; that for G25A G63A, 0.949.
The result for G25A C62U reads 0.931; that for G25A C62G, 0.855; that for G25A C62A, 0.843.
For G25A G48A A70C, the yeast fitness was 1.13.
On to G25C C55U A57U, for which the yeast fitness was determined as 0.551.
For the variant G25C G67A G68A, the yeast fitness was 0.655.
G25C C34U A45C: the yeast fitness is 0.54.
As to G25C A40C C55U, the yeast fitness was 0.708.
For the variant G25A A69C, the yeast fitness worked out at 1.02.
Regarding G25C A42G A45C U47C C62U, the yeast fitness is no more than 0.5.
Take G25U A36U: the yeast fitness is 0.531.
Take G25C U32G G44A C46G: the yeast fitness is no more than 0.5.
In the case of G25C A42G, the yeast fitness was 0.911.
In the case of G25A C29A A43C A57C, the yeast fitness is no more than 0.5.
With G25C A43C C62A U64G C66G, the yeast fitness is no more than 0.5.
On to G25C C30G U32G A42C C49U, for which the yeast fitness worked out at 0.543.
In the case of G25C A40U C49U, the yeast fitness was determined as 0.66.
The result for G25U A36U C49U reads no more than 0.5; that for U26A A36G A37G C46G C49U U54C A70G, 0.754.
With G25A G38C, the yeast fitness came out at 0.775.
G25U: the yeast fitness amounted to 0.937.
In the case of G25C, the yeast fitness was found to be 1.
As to G25A U26A C31U G38A A42G A43U, the yeast fitness is 0.52.
For G25C A37G A40C C61G, the yeast fitness was no more than 0.5.
The same measure for G25C C30G A36U C46U A65G: no more than 0.5; for G25C U26G C46G C60G: no more than 0.5.
On to G25A C61G, for which the yeast fitness came out at 0.679.
For G25A C61A, the yeast fitness came out at 0.595.
Take G25A C61U: the yeast fitness turned out to be 0.971.
Take G25C C49U G51A A57G: the yeast fitness is no more than 0.5.
For the variant G25A C29U C31U, the yeast fitness was 0.57.
